Reference: ChEMBL document CHEMBL4138104, “Indole carboxylic acid esters of melampomagnolide B are potent anticancer agents against both hematological and solid tumor cells” (Eur J Med Chem, 2017)
Calls of active or inactive are those of the source. The rule behind the calls is not given here.

Legend:
DU-145 = experiment: Growth inhibition of human DU145 cells incubated for 48 hrs by sulforhodamine B assay; format: functional; conditions: DU-145, 48 h
Outline: (§1)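 NCI-60 screen. Compounds were dosed at five concentrations spanning 10^-4 to 10^-8 M for 48 h at 37 °C. Cells were TCA-fixed, stained with 0.4% SRB and read at 515 nm against time-zero and vehicle controls. GI50 is the concentration giving a 50% reduction in net protein increase.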

OVCAR-4 = experiment: Growth inhibition of human OVCAR4 cells incubated for 48 hrs by sulforhodamine B assay; format: functional; conditions: OVCAR-4, 48 h; outline: as §1
IGROV-1 = experiment: Growth inhibition of human IGROV1 cells incubated for 48 hrs by sulforhodamine B assay; format: functional; conditions: IGROV-1, 48 h; outline: as §1
SR = experiment: Growth inhibition of human SR cells incubated for 48 hrs by sulforhodamine B assay; format: functional
Outline: (§2)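 NCI-60 screen run at NCI. Cells grown in RPMI medium with 5% FBS and 2 mM L-glutamine, plated at 5,000–40,000 cells/well, and preincubated 24 h at 37 °C. Time-zero plates were TCA-fixed. Compounds came from DMSO stocks and were tested at five concentrations from 10^-4 to 10^-8 M for 48 h. Cells were then TCA-fixed, stained with 0.4% SRB, and OD read at 515 nm. GI50 is the concentration giving a 50% reduction in net protein increase versus control.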

SK-OV-3 = experiment: Growth inhibition of human SKOV3 cells incubated for 48 hrs by sulforhodamine B assay; format: functional; conditions: SK-OV-3, 48 h; outline: as §1
MDA-MB-231 = experiment: Growth inhibition of human MDA-MB-231/ATCC cells incubated for 48 hrs by sulforhodamine B assay; format: functional; conditions: MDA-MB-231, 48 h; outline: as §1
HOP-62 = experiment: Growth inhibition of human HOP62 cells incubated for 48 hrs by sulforhodamine B assay; format: functional; conditions: HOP-62, 48 h; outline: as §1
SK-MEL-2 = experiment: Growth inhibition of human SK-MEL-2 cells incubated for 48 hrs by sulforhodamine B assay; format: functional; conditions: SK-MEL-2, 48 h; outline: as §1
T47D = experiment: Growth inhibition of human T47D cells incubated for 48 hrs by sulforhodamine B assay; format: functional; outline: as §2
786-0 = experiment: Growth inhibition of human 786-0 cells incubated for 48 hrs by sulforhodamine B assay; format: functional; conditions: 786-0, 48 h; outline: as §1
PC-3 = experiment: Growth inhibition of human PC3 cells incubated for 48 hrs by sulforhodamine B assay; format: functional; conditions: PC-3, 48 h; outline: as §1
EKVX = experiment: Growth inhibition of human EKVX cells incubated for 48 hrs by sulforhodamine B assay; format: functional; outline: as §1
M14 = experiment: Growth inhibition of human M14 cells incubated for 48 hrs by sulforhodamine B assay; format: functional; conditions: M14, 48 h; outline: as §1
SNB-75 = experiment: Growth inhibition of human SNB75 cells incubated for 48 hrs by sulforhodamine B assay; format: functional; conditions: SNB-75, 48 h; outline: as §2
MDA-MB-468 = experiment: Growth inhibition of human MDA-MB-468 cells incubated for 48 hrs by sulforhodamine B assay; format: functional; conditions: MDA-MB-468, 48 h; outline: as §1
MDA-MB-435 = experiment: Growth inhibition of human MDA-MB-435 cells incubated for 48 hrs by sulforhodamine B assay; format: functional; conditions: MDA-MB-435, 48 h; outline: as §1
SK-MEL-5 = experiment: Growth inhibition of human SK-MEL-5 cells incubated for 48 hrs by sulforhodamine B assay; format: functional; conditions: SK-MEL-5, 48 h; outline: as §1
CAKI-1 = experiment: Growth inhibition of human Caki1 cells incubated for 48 hrs by sulforhodamine B assay; format: functional; conditions: CAKI-1, 48 h; outline: as §1
OVCAR-3 = experiment: Growth inhibition of human OVCAR3 cells incubated for 48 hrs by sulforhodamine B assay; format: functional; conditions: OVCAR-3, 48 h; outline: as §1
ACHN = experiment: Growth inhibition of human ACHN cells incubated for 48 hrs by sulforhodamine B assay; format: functional; outline: as §1
Hs-578T = experiment: Growth inhibition of human Hs 578T cells incubated for 48 hrs by sulforhodamine B assay; format: functional; outline: as §1
TK-10 = experiment: Growth inhibition of human TK10 cells incubated for 48 hrs by sulforhodamine B assay; format: functional; conditions: TK-10, 48 h; outline: as §2
BT-549 = experiment: Growth inhibition of human BT549 cells incubated for 48 hrs by sulforhodamine B assay; format: functional; conditions: BT-549, 48 h; outline: as §1
COLO 205 = experiment: Growth inhibition of human COLO205 cells incubated for 48 hrs by sulforhodamine B assay; format: functional; conditions: COLO 205, 48 h; outline: as §1
[1] = Solubility of the compound in water; format: physicochemical; conditions: buffer
Rattus norvegicus [2] = species on record: Rattus norvegicus; experiment: Induction of necrosis in rat 9LSF cells at 20 uM after 48 hrs by microscopic analysis; format: functional, cell-based
Outline: (§3)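 Rat 9L-SF gliosarcoma cells were grown in DMEM/F12 with 10% iron-supplemented calf serum at 37 °C under 5% CO2. Treatment was applied to 50% confluent monolayers. Cell detachment and necrosis were scored visually by microscopy.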

[3] = Induction of apoptosis in AML02 cells isolated from acute myelogenous leukemia patient after 24 hrs by annexin V/7-AAD/propidium iodide staining-based flow cytometric method; format: functional, cell-based; conditions: Homo sapiens
Outline: (§4)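 Primary AML specimens from consenting patients were Ficoll-separated and some were cryopreserved. Cells were held 1 h in serum-free IMDM with 20% BIT 9500, LDL and beta-mercaptoethanol before drug. Drugs were diluted from DMSO stock into PBS, final DMSO ≤0.5%. Dosing was 0.5–10 μM for 24 h. Annexin V/7-AAD flow cytometry scored double-negative (non-apoptotic) cells, normalized to vehicle, in triplicate, and EC50 came from dose-response curves.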

[4] = Potency index, ratio of melampomagnolide-B EC50 to compound EC50 for human M9-ENL1 cells; format: functional
Outline: (§5)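 M9-ENL1 AML cells, derived by MLL-ENL transduction of human blood cells, were plated at 10^6 cells/mL in alpha-MEM with 5% human plasma, 20% FBS, SCF, IL-3, IL-7 and FLT3 ligand. Exposure was 24 h. Non-apoptotic (Annexin V/7-AAD double-negative) fraction was normalized to vehicle, in triplicate, to give EC50. PTL and MMB were run as reference controls.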

[5] = Induction of apoptosis in AML01 cells isolated from acute myelogenous leukemia patient after 24 hrs by annexin V/7-AAD/propidium iodide staining-based flow cytometric method; format: functional, cell-based; conditions: Homo sapiens, AML01, 24 h; outline: as §4
[6] = Induction of apoptosis in AML03 cells isolated from acute myelogenous leukemia patient after 24 hrs by annexin V/7-AAD/propidium iodide staining-based flow cytometric method; format: functional, cell-based; conditions: Homo sapiens; outline: as §4
Rattus norvegicus [7] = species on record: Rattus norvegicus; experiment: Induction of cell detachment in rat 9LSF cells at 20 uM after 48 hrs by microscopic analysis; format: functional, cell-based; outline: as §3
[8] = Potency index, ratio of PTL EC50 to compound EC50 for human M9-ENL1 cells; format: functional; outline: as §5
[9] = Induction of apoptosis in AML04 cells isolated from acute myelogenous leukemia patient after 24 hrs by annexin V/7-AAD/propidium iodide staining-based flow cytometric method; format: functional, cell-based; conditions: Homo sapiens; outline: as §4
Rattus norvegicus [10] = species on record: Rattus norvegicus; experiment: Inhibition of colony formation of rat 9LSF cells at 5 to 20 uM after 48 hrs by colony formation assay; format: functional
Outline: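 9L-SF cells were seeded in 60 mm dishes to reach 50% confluence (6.65×10^4 cells/cm²) after 24 h. They were treated 48 h with drug serially diluted from DMSO stock (max 0.05% DMSO), then rinsed, trypsinized, counted and seeded in triplicate flasks for colonies. Lethally irradiated (25 Gy) feeders kept density at 2,000 cells/cm². Survival was normalized to control plating efficiency, with three experiments.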

| SMILES | GI50 (DU-145) [nM] | GI50 (OVCAR-4) [nM] | GI50 (IGROV-1) [nM] | GI50 (SK-OV-3) [nM] | GI50 (MDA-MB-231) [nM] | GI50 (HOP-62) [nM] | GI50 (SK-MEL-2) [nM] | GI50 (T47D) [nM] | GI50 (786-0) [nM] | GI50 (PC-3) [nM] | GI50 (EKVX) [nM] | GI50 (M14) [nM] | GI50 (SNB-75) [nM] | GI50 (MDA-MB-468) [nM] | GI50 (MDA-MB-435) [nM] | GI50 (SK-MEL-5) [nM] | GI50 (CAKI-1) [nM] | GI50 (OVCAR-3) [nM] | GI50 (ACHN) [nM] | GI50 (TK-10) [nM] | also measured |
| --- | --- | --- | --- | --- | --- | --- | --- | --- | --- | --- | --- | --- | --- | --- | --- | --- | --- | --- | --- | --- | --- |
| CN(C)CC1C(=O)O[C@@H]2[C@H]3O[C@]3(C)CC/C=C(/COC(=O)c3cc4ccccc4[nH]3)CC[C@@H]12.O=C(O)/C=C/C(=O)O (stereo partly drawn) | 1490 | 1360 | 2070 | 2190 | 1740 | 2200 | 2100 | 2110 | 1710 | 2370 | 3360 | 1570 | 3210 | 1120 | 1280 | 1850 | 1110 | 350 | 670 | 2120 | GI50 (SR): 1590 nM; GI50 (Hs-578T): 3030 nM; GI50 (BT-549): 1570 nM; GI50 (COLO 205): 1980 nM; solubility [1]: Soluble |
| C=C1C(=O)O[C@@H]2[C@H]3O[C@]3(C)CC/C=C(/COC(=O)/C=C/c3c[nH]c4ccccc34)CC[C@@H]12 | 390 | 200 | 220 | 1880 | 170 | 820 | 200 | 200 | 220 | 320 | 230 | 220 | 170 | 190 | 220 | 200 |  | 170 | 200 | 270 | Activity (Rattus norvegicus [2]): Active; EC50 [3]: 910 nM; GI50 (SR): 270 nM; Ratio IC50 [4]: >20; EC50 [5]: 1300 nM; EC50 [6]: 320 nM; Activity (Rattus norvegicus [7]): Active; Ratio IC50 [8]: 9; GI50 (Hs-578T): 350 nM; EC50 [9]: 1000 nM; GI50 (BT-549): 170 nM; GI50 (COLO 205): 220 nM |
| C=C1C(=O)O[C@@H]2[C@H]3O[C@]3(C)CC/C=C(/COC(=O)c3cc4cc(Cl)ccc4[nH]3)CC[C@@H]12 |  | 1330 | 1380 | 10200 | 1320 | 2220 | 1730 | 1340 | 1510 | 2420 | 1400 | 1470 | 570 | 1890 | 1240 | 1910 | 1190 | 1250 | 1350 | 1750 | GI50 (SR): 770 nM; Ratio IC50 [4]: 2 - 20; GI50 (Hs-578T): 2250 nM; GI50 (BT-549): 1310 nM; GI50 (COLO 205): 1720 nM |
| C=C1C(=O)O[C@@H]2[C@H]3O[C@]3(C)CC/C=C(/COC(=O)c3cc4ccccc4[nH]3)CC[C@@H]12 | 1210 |  |  | 1650 | 1140 |  | 1920 | < 10 | 370 | 1420 |  | 810 | 1010 | 300 | 760 | 1260 | 1080 |  | 340 | 1390 | Activity (Rattus norvegicus [2]): Active; EC50 [3]: 2700 nM; GI50 (SR): 1080 nM; inhibition (Rattus norvegicus [10]): Active; Ratio IC50 [4]: 2 - 20; EC50 [5]: 3500 nM; EC50 [6]: 2900 nM; Activity (Rattus norvegicus [7]): Active; EC50 [9]: 2200 nM; GI50 (BT-549): < 10 nM |
| C=C1C(=O)O[C@@H]2[C@H]3O[C@]3(C)CC/C=C(/COC(=O)c3cc4cc(OC)ccc4[nH]3)CC[C@@H]12 | 1030 | 1630 | 1480 | 4900 | 1580 | 1640 | 1600 | 1300 | 1270 | 1830 | 1500 | 1270 |  | 1130 | 620 | 1740 | 1710 | 930 | 810 | 1280 | EC50 [3]: 3300 nM; Ratio IC50 [4]: 2 - 20; EC50 [5]: 3000 nM; EC50 [6]: 2200 nM; GI50 (Hs-578T): 3090 nM; EC50 [9]: 3300 nM; GI50 (BT-549): 1060 nM; GI50 (COLO 205): 1180 nM |
| C=C1C(=O)O[C@@H]2C3O[C@]3(C)CC/C=C(\C)CC[C@@H]12 (stereo partly drawn) |  | 21500 | 21100 | 54700 |  | 49000 |  |  |  |  | 17300 |  | 48400 |  |  |  | 9350 | 17400 |  |  | EC50 [3]: 6300 nM; EC50 [5]: 5200 nM; EC50 [6]: 1900 nM; EC50 [9]: 13000 nM |
| C=C1C(=O)O[C@@H]2[C@H]3O[C@]3(C)CC/C=C(/COC(=O)c3cc4cc(F)ccc4[nH]3)CC[C@@H]12 | 1670 | 1670 | 1440 | 11600 | 1590 | 2920 | 1950 | 1560 | 1780 | 1700 | 1580 | 1890 | 11100 | 1860 | 1500 | 1850 | 1200 | 1200 | 1460 | 1830 | GI50 (SR): 2030 nM; Ratio IC50 [4]: 2 - 20; GI50 (Hs-578T): 2950 nM; GI50 (COLO 205): 1640 nM |
